Measured values of several laboratories.
Target: Serine/threonine-protein kinase 17A (STK17A, Homo sapiens, UniProt Q9UEE5)
Residues used in one study (Q9UEE5 1-414): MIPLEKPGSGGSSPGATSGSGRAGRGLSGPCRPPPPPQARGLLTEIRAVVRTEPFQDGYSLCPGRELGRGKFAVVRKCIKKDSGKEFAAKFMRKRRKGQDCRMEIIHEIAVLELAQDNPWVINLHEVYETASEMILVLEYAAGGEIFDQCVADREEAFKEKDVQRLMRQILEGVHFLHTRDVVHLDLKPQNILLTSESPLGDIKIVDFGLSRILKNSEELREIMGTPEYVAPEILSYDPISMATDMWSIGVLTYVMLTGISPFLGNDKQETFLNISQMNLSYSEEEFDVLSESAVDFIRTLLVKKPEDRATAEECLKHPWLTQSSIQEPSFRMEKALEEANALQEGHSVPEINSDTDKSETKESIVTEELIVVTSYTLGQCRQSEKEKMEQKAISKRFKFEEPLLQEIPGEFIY

| Structure (SMILES) | assay | setting | measurement | value |
| --- | --- | --- | --- | --- |
| NS(=O)(=O)c1ccc(CNc2nc(Nc3cccc(NC(=O)N4CCCC4)c3)ncc2C2CC2)cc1 | enzyme activity, inhibitor, radiometric | 1 µM | remaining activity | 79% |
| N#CC1(c2ccccn2)CCN(Cc2cc(C(=O)N3CCCC3)c(=O)n3ccccc23)CC1 | cell-free assay, competition with immobilised ligand | 1 µM | remaining binding | 96% |
| Cc1ccc(NC(=O)c2ccc(C)c(C(F)(F)F)c2)cc1C#Cc1nn(C2CCC(O)CC2)c2ncnc(N)c12 (centres unmarked) | cell-free assay | 10 µM | remaining signal | 140% |
| CNC(=O)c1cc(Oc2ccc(NC(=O)Nc3ccc(Cl)c(C(F)(F)F)c3)cc2)ccn1 | cell-free assay | 0.3 µM | inhibition | -8% |
| CC(C)c1ccc(NC(=O)c2cccs2)c(-c2nc3ccccc3[nH]c2=O)c1 | enzyme activity, inhibitor | 1 µM | activity vs control | 91% |
| Cc1ccc(Nc2nccc(N(C)c3ccc4c(C)n(C)nc4c3)n2)cc1S(N)(=O)=O | cell-free assay | 10 µM | inhibition | 14% |
| Cc1c(NC(=O)c2cc(C(N)=O)nc3cc(F)ccc23)c(C(F)(F)F)nn1Cc1ccc(C#N)cc1 | cell-free assay, competition with immobilised ligand | 1 µM | remaining binding | 90% |
| Oc1cccc(-c2nc(N3CCOCC3)c3oc4ncccc4c3n2)c1 | cell-free assay | 0.5 µM | remaining signal | 93.8% |
| CS(=O)(=O)N1CCCC(NC(=O)[C@H](CCC2CCCCC2)NC(=O)c2ccc(CNc3ncnc4c3nnn4-c3ccccc3)cc2)C1 (some centres unmarked) | cell-free assay, competition with immobilised ligand | 0.1 µM | remaining binding | 100% |
| Cc1nn(CC(F)(F)F)cc1Nc1nccc(NCCc2cnc[nH]2)n1 | enzyme activity, inhibitor, radiometric | 1 µM | remaining activity | 99% |
| Cc1c[nH]c2nccc(Oc3c(F)cc(Nc4cc(Cl)nc(N)n4)cc3F)c12 | cell-free assay, competition with immobilised ligand | 0.1 µM | remaining binding | 100% |
| CCN(CC)CCNC(=O)c1c(C)[nH]c(/C=C2\C(=O)Nc3ccc(F)cc32)c1C | cell-free assay | 0.5 µM | remaining signal | 26.7% |
| Cc1noc([C@H]2C[C@@H](c3ccc(C(F)(F)F)cc3)CN(C(=O)N3CCS(=O)(=O)C3)C2)n1 | cell-free assay, competition with immobilised ligand | 1 µM | remaining binding | 100% |
| CN1CCc2cc(Nc3ncc(C4CC4)c(NCCCNC(=O)C4CCC4)n3)ccc2C1 | enzyme activity, inhibitor, radiometric | 1 µM | remaining activity | 3% |
| CN(C)C(=O)Cn1cc(-c2nc(C3(c4ccc(-c5cnc(N)nc5)cc4)CC3)no2)cn1 | cell-free assay, competition with immobilised ligand | 1 µM | remaining binding | 100% |
| O=C(Nc1cccc(Nc2ncc(Br)c(NCCc3cnc[nH]3)n2)c1)N1CCCC1 | enzyme activity, inhibitor, radiometric | 1 µM | remaining activity | 6% |
| O=C1NC(=O)c2cc(Nc3ccc(F)cc3)c(Nc3ccc(F)cc3)cc21 | cell-free assay | 0.5 µM | remaining signal | 104% |
| Nc1ncnc2occ(-c3ccc(NC(=O)Nc4cc(C(F)(F)F)ccc4F)cc3)c12 | cell-free assay | 20 µM | remaining signal | 55% |
| c1cc(CN2CCOCC2)cc(Nc2ncc(C3CC3)c(NCCc3c[nH]cn3)n2)c1 | enzyme activity, inhibitor, radiometric | 1 µM | remaining activity | 50% |
| CN1CC(Oc2cnc(C#N)cc2-c2ccn3nc(NC(=O)C4CC4)cc3c2)C1 | enzyme activity, inhibitor | 1 µM | inhibition | 10% |
| CCCS(=O)(=O)Nc1ccc(F)c(C(=O)c2c[nH]c3ncc(-c4ccc(Cl)cc4)cc23)c1F | enzyme activity, inhibitor | 1 µM | inhibition | < 10% |
| Cc1nn(CC(F)(F)F)cc1Nc1nccc(NCc2ccc(S(N)(=O)=O)cc2)n1 | enzyme activity, inhibitor, radiometric | 1 µM | remaining activity | 103% |
| CC(=O)c1c(NS(C)(=O)=O)c2cc(-c3ccc(Cl)cc3)c(-c3ccc(Cl)cc3Cl)nc2n(C)c1=O | cell-free assay, competition with immobilised ligand | 1 µM | remaining binding | 88% |
| NS(=O)(=O)c1ccc(CNc2ccnc(Nc3cccc(NC(=O)N4CCCC4)c3)n2)cc1 | enzyme activity, inhibitor, radiometric | 1 µM | remaining activity | 82% |
| O=C1Nc2ccc(Cl)cc2C1=Cc1cc(Cl)c(O)c(Cl)c1 | cell-free assay | 0.5 µM | remaining signal | 78.9% |
| O=C(N[C@H]1CCCCC/C=C\C2C[C@@]2(C(=O)O)NC(=O)[C@@H]2C[C@@H](Oc3ccncc3)CN2C1=O)OC1CCCC1 (some centres unmarked) | binding, competition with immobilised ligand | 1 µM | remaining binding | 100% |
